According to ChEMBL document CHEMBL2384938, “Discovery of a New Class of Potent MMP Inhibitors by Structure-Based Optimization of the Arylsulfonamide Scaffold” (ACS Med Chem Lett, 2013):

How the values were obtained:
[1] = target: T1, Interstitial collagenase (Homo sapiens, UniProt P03956); test: Inhibition of MMP1 (unknown origin)-mediated Mca-Pro-Leu-Gly-Leu-Dpa-Ala-Arg-NH2 by fluorimetric assay
T1 sequence (P03956 whole entry): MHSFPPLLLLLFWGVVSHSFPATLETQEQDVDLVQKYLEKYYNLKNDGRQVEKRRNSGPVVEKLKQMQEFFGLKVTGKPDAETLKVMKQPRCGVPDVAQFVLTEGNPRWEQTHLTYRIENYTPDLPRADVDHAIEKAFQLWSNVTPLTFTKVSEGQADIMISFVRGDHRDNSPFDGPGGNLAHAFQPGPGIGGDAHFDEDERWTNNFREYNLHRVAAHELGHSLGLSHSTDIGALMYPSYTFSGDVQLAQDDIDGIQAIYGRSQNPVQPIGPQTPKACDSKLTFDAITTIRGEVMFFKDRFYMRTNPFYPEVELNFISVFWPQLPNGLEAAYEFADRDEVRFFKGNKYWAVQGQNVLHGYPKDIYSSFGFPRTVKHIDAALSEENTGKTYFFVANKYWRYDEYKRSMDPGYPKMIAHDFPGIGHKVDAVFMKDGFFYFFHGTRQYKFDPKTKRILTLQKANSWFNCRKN
Procedure, shortened: (§1)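 Activity read fluorimetrically; values reported as inhibition constants (Ki). The same assay format was used for each of MMP-1, -7, -8 and -13.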

[2] = target: Macrophage metalloelastase (Homo sapiens, UniProt P39900); test: Inhibition of MMP12 (unknown origin)-mediated Mca-Pro-Leu-Gly-Leu-Dpa-Ala-Arg-NH2 by fluorimetric assay
Chain of Macrophage metalloelastase (P39900 whole entry): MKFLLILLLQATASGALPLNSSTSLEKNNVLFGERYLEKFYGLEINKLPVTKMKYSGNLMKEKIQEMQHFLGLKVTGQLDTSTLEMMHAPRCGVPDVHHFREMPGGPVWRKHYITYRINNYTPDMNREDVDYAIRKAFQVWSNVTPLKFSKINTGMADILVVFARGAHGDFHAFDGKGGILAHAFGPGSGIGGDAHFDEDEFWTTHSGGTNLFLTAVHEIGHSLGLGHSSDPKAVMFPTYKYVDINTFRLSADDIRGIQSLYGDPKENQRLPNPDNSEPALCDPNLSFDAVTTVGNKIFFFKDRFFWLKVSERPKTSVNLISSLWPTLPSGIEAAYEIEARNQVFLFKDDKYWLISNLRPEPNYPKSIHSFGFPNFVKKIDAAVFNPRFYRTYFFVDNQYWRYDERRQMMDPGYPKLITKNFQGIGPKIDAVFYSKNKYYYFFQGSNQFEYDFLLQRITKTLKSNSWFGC

[3] = target: T2, Matrilysin (Homo sapiens, UniProt P09237); test: Inhibition of MMP7 (unknown origin)-mediated Mca-Pro-Leu-Gly-Leu-Dpa-Ala-Arg-NH2 by fluorimetric assay; procedure, shortened: as §1
T2 sequence (P09237 whole entry): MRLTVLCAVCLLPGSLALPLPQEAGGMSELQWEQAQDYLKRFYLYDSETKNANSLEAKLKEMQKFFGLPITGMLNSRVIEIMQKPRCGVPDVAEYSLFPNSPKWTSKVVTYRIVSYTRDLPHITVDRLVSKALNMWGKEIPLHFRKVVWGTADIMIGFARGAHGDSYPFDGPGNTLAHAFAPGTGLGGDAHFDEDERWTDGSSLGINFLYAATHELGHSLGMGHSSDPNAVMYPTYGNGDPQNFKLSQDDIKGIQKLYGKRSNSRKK

[4] = target: Neutrophil collagenase (Homo sapiens, UniProt P22894); test: Inhibition of MMP8 (unknown origin)-mediated Mca-Pro-Leu-Gly-Leu-Dpa-Ala-Arg-NH2 by fluorimetric assay; procedure, shortened: as §1
Chain of Neutrophil collagenase (P22894 whole entry): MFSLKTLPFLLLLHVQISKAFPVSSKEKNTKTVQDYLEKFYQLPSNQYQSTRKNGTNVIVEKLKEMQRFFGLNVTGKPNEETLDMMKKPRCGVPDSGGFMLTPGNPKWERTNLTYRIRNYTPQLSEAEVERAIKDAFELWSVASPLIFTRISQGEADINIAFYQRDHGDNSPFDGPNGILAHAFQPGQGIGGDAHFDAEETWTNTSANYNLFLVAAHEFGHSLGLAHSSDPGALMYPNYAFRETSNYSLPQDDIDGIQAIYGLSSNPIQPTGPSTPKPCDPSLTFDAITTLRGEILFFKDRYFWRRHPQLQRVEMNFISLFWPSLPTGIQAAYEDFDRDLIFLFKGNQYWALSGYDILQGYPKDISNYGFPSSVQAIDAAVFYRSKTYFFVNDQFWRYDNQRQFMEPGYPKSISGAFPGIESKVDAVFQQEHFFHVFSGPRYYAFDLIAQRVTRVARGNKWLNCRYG

[5] = target: Collagenase 3 (Homo sapiens, UniProt P45452); test: Inhibition of MMP13 (unknown origin)-mediated Mca-Pro-Leu-Gly-Leu-Dpa-Ala-Arg-NH2 by fluorimetric assay; procedure, shortened: as §1

SMILES | Ki [1] | Ki [2] | Ki [3] | Ki [4] | Ki [5]
O=C(O)CNS(=O)(=O)c1ccc(-c2ccccc2)cc1 | 0.365 µM | 18 µM |  |  | 
O=C(CNS(=O)(=O)c1ccccc1)NO | 3.4 µM | 0.062 µM | 4 µM | 0.24 µM | 0.042 µM
O=C(CNS(=O)(=O)CCc1ccccc1)NO | 5.7 µM | 0.023 µM | 10.7 µM | 0.075 µM | 0.049 µM
O=C(NO)[C@H]1CCCN1S(=O)(=O)CCc1ccccc1 | 1.8 µM | 0.016 µM | 7 µM | 0.043 µM | 0.014 µM
COc1ccc(CCS(=O)(=O)NCC(=O)NO)cc1 |  | 0.01 µM |  | 0.014 µM | 0.012 µM
COc1ccc(CCS(=O)(=O)N2CCC[C@H]2C(=O)NO)cc1 |  | 0.001 µM |  | 0.004 µM | 0.001 µM
O=C(CNS(=O)(=O)CCc1ccc(Oc2ccccc2)cc1)NO |  | 0.01 µM |  | 0.032 µM | 0.019 µM
O=C(NO)[C@H]1CCCN1S(=O)(=O)CCc1ccc(Oc2ccccc2)cc1 |  | 0.005 µM |  | 0.098 µM | 0.01 µM
O=C(O)CNS(=O)(=O)CCc1ccc(-c2ccccc2)cc1 |  | 0.007 µM |  | 0.007 µM | 0.005 µM
O=C(CNS(=O)(=O)CCc1ccc2c(c1)OCO2)NO | 19.7 µM | 0.015 µM | 18.5 µM | 0.02 µM | 0.035 µM
O=C(NO)[C@@H]1CCCN1S(=O)(=O)CCc1ccc2c(c1)OCO2 | 7 µM | 0.005 µM | 6 µM | 0.013 µM | 0.01 µM
O=C(CNS(=O)(=O)CCc1ccc(Cl)s1)NO |  | 0.006 µM |  | 0.037 µM | 0.006 µM
O=C(O)CNS(=O)(=O)CCc1ccc(Cl)s1 |  | 0.272 µM |  | 0.364 µM | 0.323 µM
O=C(NO)[C@@H]1CCCN1S(=O)(=O)CCc1ccc(Cl)s1 |  | 0.009 µM |  | 0.006 µM | 0.003 µM
O=C(O)[C@@H]1CCCN1S(=O)(=O)c1ccc(Cl)s1 |  | 0.672 µM |  | 0.275 µM | 0.175 µM
O=C(CNS(=O)(=O)c1ccc(-c2ccccc2)cc1)NO | 0.365 µM | 0.002 µM | 5 µM | 0.009 µM | 0.002 µM
COc1ccc(S(=O)(=O)NCC(=O)NO)cc1 |  | 0.02 µM | 4 µM |  | 
O=C(NO)C1CCCN1S(=O)(=O)CCc1ccc(-c2ccccc2)cc1 (single isomer, unassigned) |  | 0.002 µM |  | 0.003 µM | 0.001 µM
